Laboratory results: ChEMBL document CHEMBL1121733, “Synthesis and evaluation of ureido- and vinylureidopenicillins as inhibitors of intraruminal lactic acid production” (J Med Chem, 1981)
≈ marks a conversion by molar mass, not a printed value.

Legend:
[1] = Effective inhibition concentration for reduction of lactic acid production to less than 10% of control; type: functional
In short: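 Bovine rumen fluid from a fistulated animal, strained through cheesecloth, mixed 1:1 with CO2-saturated buffer (glucose 27 g/L, trypticase 1.50 g/L, Na2HPO4 4.26 g/L). Compounds retested from 0.5 mg/mL stock serially diluted to 0.004 mg/mL, duplicate tubes, 5.5 h at 39 °C. Stopped with 25% metaphosphoric acid, centrifuged, l(+)-lactate measured enzymatically. Value is the minimum concentration giving lactate below 10% of no-compound control.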

[2] = Percent inhibition of lactic acid production by the compound at 5 p.p.m.; type: functional; design: scale not given: the % may be the effect or the level left
In short: (§1)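 Screen at 50, 5 and 0.5 µg/mL of incubation contents in strained bovine rumen fluid mixed 1:1 with CO2-saturated glucose/trypticase buffer, 5.5 h at 39 °C. Stopped with metaphosphoric acid, l(+)-lactate measured enzymatically. Expressed as lactate production as % of control incubations without compound.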

[3] = Effective inhibition concentration for reduction of propionic acid production to less than 95% of control; type: functional
In short: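 Rumen fluid from a fistulated bovine, strained and mixed 1:1 with CO2-saturated buffer with moderate substrate at normal intraruminal pH (volatile fatty acid model). Retest dilutions from 0.5 mg/mL stock down to 0.004 mg/mL, triplicate tubes, 9 h. Stopped with 25% metaphosphoric acid, centrifuged, propionate measured by GC-FID. Value is the minimum concentration giving propionate below 95% of control.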

[4] = Percent inhibition of lactic acid production by the compound at 0.5 p.p.m.; type: functional; design: scale not given: the % may be the effect or the level left; in short: as §1
Streptococcus pyogenes = test: In vitro Minimum inhibitory concentration against Streptococcus pyogenes ATCC 8668; type: functional
In short: (§2)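 Twofold broth microdilution from 200 to 0.0008 µg/mL in brain–heart infusion broth with 0.066 g/L tetrazolium chloride. Inoculum was 1 µL of a 1:10 dilution of an 18 h, 37 °C culture. Plates incubated 16 h at 37 °C, with growth read as red precipitate. Triplicate trays per compound per organism.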

Enterococcus faecium = test: In vitro Minimum inhibitory concentration against Streptococcus faecium ATCC 8043-2; type: functional; in short: as §2
[5] = Percent inhibition of lactic acid production by the compound at 50 p.p.m.; type: functional; design: scale not given: the % may be the effect or the level left; in short: as §1
Staphylococcus aureus [6] = test: In vitro Minimum inhibitory concentration against Staphylococcus aureus ATCC 6538P (penicillin G sensitive); type: functional; in short: as §2
Escherichia coli = test: In vitro Minimum inhibitory concentration against Escherichia coli ATCC 25922; type: functional; in short: as §2
Staphylococcus aureus [7] = test: (§3) In vitro Minimum inhibitory concentration against Staphylococcus penicillin G resistant); type: functional, staphylococcus pureus
In short: (§4)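 Broth microdilution in brain–heart infusion broth with 0.066 g/L tetrazolium chloride. Serial twofold dilutions from 200 to 0.0008 µg/mL. Inoculum: 1 µL of a 1:10 dilution of an 18 h, 37 °C culture. Incubated 16 h at 37 °C; growth read as red precipitate. MIC taken from triplicate trays per compound per organism.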

[8] = Lipophilicity estimated on reversed phase TLC; type: physicochemical; details: silicone oil-coated silica gel plates, 30% MeOH in pH 7.0 buffer
In short: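 Reversed-phase TLC on silica gel G plates dipped in 20 vol % silicone oil in hexane and dried. Mobile phase 30 vol % MeOH in pH 7.0 buffer. ΔR_M measured against a reference compound run on every plate, averaged over 2–6 plates.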

Staphylococcus aureus [9] = test: as §3; type: functional; in short: as §4

Structure (SMILES) | Concentration [1] [µg/mL] | Control [2] [%] | Dose [3] [µg/mL] | Control [4] [%] | MIC (Streptococcus pyogenes) [µg/mL] | MIC (Enterococcus faecium) [µg/mL] | Control [5] [%] | MIC (Staphylococcus aureus [6]) [µg/mL] | MIC (Escherichia coli) [µg/mL] | MIC (Staphylococcus aureus [7]) [µg/mL] | Delta RM [8] | MIC (Staphylococcus aureus [9]) [µg/mL]
CC1(C)SC2C(NC(=O)N/C=C/c3ccc(Cl)cc3)C(=O)N2[C@H]1C(=O)[O-].[Na+] (stereo partly specified) | 1.25 | 2 | > 10 | 0 | 3.12 | > 200 | 10 | 6.25 | > 200 | 50 | 0.58 | –
CC(C)(C)c1ccc(/C=C/NC(=O)NC2C(=O)N3C2SC(C)(C)[C@@H]3C(=O)[O-])cc1.[Na+] (stereo partly specified) | – | – | – | – | 1.6 | > 200 | – | 3.12 | > 200 | 100 | 1.31 | –
CC(C)(C)c1ccc(/C=C/NC(=O)NC2C(=O)N3C2SC(C)(C)[C@@H]3C(=O)O)cc1 (stereo partly specified) | 0.16 | 0 | > 10 | 0 | – | – | 0 | – | – | – | – | –
CC1(C)SC2C(NC(=O)N/C=C/C3CCCCC3)C(=O)N2[C@H]1C(=O)[O-].[Na+] (stereo partly specified) | 0.31 | 2 | 2.5 | 0 | 0.2 | 50 | 2 | 0.4 | > 200 | 50 | 0.77 | –
CC1(C)SC2C(NC(=O)Nc3ccc(Cl)cc3)C(=O)N2[C@H]1C(=O)[O-].[Na+] (stereo partly specified) | – | 112 | – | 102 | – | – | 2 | – | – | – | -0.01 | –
CC1(C)SC2C(NC(=O)N/C=C/c3cccc(Br)c3)C(=O)N2[C@H]1C(=O)[O-].[Na+] (stereo partly specified) | – | 0 | – | 142 | – | – | 3 | – | – | – | 0.69 | –
COc1cc(/C=C/NC(=O)NC2C(=O)N3C2SC(C)(C)[C@@H]3C(=O)[O-])cc(OC)c1OC.[Na+] (stereo partly specified) | – | 2 | – | 105 | – | – | 8 | – | – | – | -0.45 | –
CC1(C)SC2C(NC(=O)NCCc3ccc4ccccc4c3)C(=O)N2[C@H]1C(=O)[O-].[Na+] (stereo partly specified) | 0.31 | 7 | > 10 | 2 | 0.05 | 6.25 | 9 | 0.1 | > 200 | 25 | 0.89 | –
CCOC(=O)c1ccc(NC(=O)NC2C(=O)N3C2SC(C)(C)[C@@H]3C(=O)O)cc1 (stereo partly specified) | – | 95 | – | 101 | – | – | 3 | – | – | – | – | –
CCOc1ccc(/C=C/NC(=O)NC2C(=O)N3C2SC(C)(C)[C@@H]3C(=O)[O-])cc1.[Na+] (stereo partly specified) | 0.31 | 1 | > 10 | 0 | – | – | 1 | – | – | – | 0.43 | –
CC1(C)S[C@@H]2[C@H](NC(=O)Cc3ccccc3)C(=O)N2[C@H]1C(=O)O [PENICILLIN G] | – | – | – | – | 0.01 (≈ 0.0299 µM) | 0.4 (≈ 1.2 µM) | – | 0.05 (≈ 0.15 µM) | 25 (≈ 74.8 µM) | 50 (≈ 150 µM) | – | –
CC1(C)SC2C(NC(=O)N/C=C/c3ccc(Cl)c(Cl)c3)C(=O)N2[C@H]1C(=O)[O-].[Na+] (stereo partly specified) | – | 106 | – | 107 | – | – | 1 | – | – | – | 1.44 | –
CC1(C)SC2C(NC(=O)N/C=C/c3cccc4ccccc34)C(=O)N2[C@H]1C(=O)[O-].[Na+] (stereo partly specified) | – | 0 | – | 111 | – | – | 3 | – | – | – | 0.66 | –
CC1(C)SC2C(NC(=O)N/C=C/c3ccc4c(c3)OCO4)C(=O)N2[C@H]1C(=O)[O-].[Na+] (stereo partly specified) | 0.16 | 0 | > 10 | 0 | 1.6 | 200 | 4 | 6.25 | 100 | 50 | -0.06 | –
CC1(C)SC2C(NC(=O)NC3CC3c3ccccc3)C(=O)N2[C@H]1C(=O)[O-].[Na+] (stereo partly specified) | – | 4 | – | 104 | – | – | 8 | – | – | – | -0.29 | –
CC1(C)SC2C(NC(=O)Nc3ccccc3)C(=O)N2[C@H]1C(=O)[O-].[Na+] (stereo partly specified) | – | 110 | – | 96 | – | – | 3 | – | – | – | -0.75 | –
CC1(C)SC2C(NC(=O)NCc3ccc4ccccc4c3)C(=O)N2[C@H]1C(=O)[O-].[Na+] (stereo partly specified) | 0.08 | 4 | 5 | 4 | 0.05 | 3.12 | 9 | 0.05 | > 200 | – | 0 | 50
CC1(C)SC2C(NC(=O)NC3CCCCC3)C(=O)N2[C@H]1C(=O)[O-].[Na+] (stereo partly specified) | – | 0 | – | 99 | – | – | 2 | – | – | – | -0.62 | –
CC1(C)SC2C(NC(=O)N/C=C/c3ccco3)C(=O)N2[C@H]1C(=O)[O-].[Na+] (stereo partly specified) | – | 89 | – | 101 | – | – | 3 | – | – | – | -0.26 | –
CC1(C)SC2C(NC(=O)N/C=C/c3cccs3)C(=O)N2[C@H]1C(=O)[O-].[Na+] (stereo partly specified) | – | 52 | – | 102 | – | – | 0 | – | – | – | -0.2 | –
CC(C)NC(=O)NC1C(=O)N2C1SC(C)(C)[C@@H]2C(=O)[O-].[Na+] (stereo partly specified) | – | 119 | – | 108 | – | – | 7 | – | – | – | -2 | –
C/C(=C\NC(=O)NC1C(=O)N2C1SC(C)(C)[C@@H]2C(=O)[O-])c1ccccc1.[Na+] (stereo partly specified) | – | 5 | – | 87 | – | – | 0 | – | – | – | 0.3 | –
Cc1ccc(/C=C/NC(=O)NC2C(=O)N3C2SC(C)(C)[C@@H]3C(=O)[O-])cc1.[Na+] (stereo partly specified) | 0.31 | 2 | > 10 | 0 | – | – | 2 | – | – | – | 0.5 | –
CC(C)(C)c1ccc(/C=C/NC(=O)NC2C(=O)N3C2SC(C)(C)[C@@H]3C(=O)O)cc1.CCN(CC)CC (stereo partly specified) | – | – | – | – | – | – | – | – | – | – | 1.31 | –
CC1(C)SC2C(NC(=O)N/C=C/c3ccc4ccccc4c3)C(=O)N2[C@H]1C(=O)[O-].[Na+] (stereo partly specified) | 0.31 | 2 | > 10 | 1 | 3.12 | 200 | 8 | 3.12 | > 200 | 100 | 1.05 | –
